The values that follow come from ChEMBL document CHEMBL1124486, “Antimalarial activity of new water-soluble dihydroartemisinin derivatives. 2. Stereospecificity of the ether side chain” (J Med Chem, 1989).

For assay [1], the system named is Plasmodium falciparum. Description: In vitro antimalarial activity against Plasmodium falciparum W-2 Indochina. The format is functional, organism-based. In outline: (§1)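 [³H]hypoxanthine uptake assay. Compound was dissolved in DMSO and 70% ethanol, diluted in RPMI 1640 with 10% human plasma, then tested over (1.56-100) × 10⁻⁹ M. Parasites (0.5% parasitemia, 1% hematocrit) were incubated 24 h with compound, then [³H]hypoxanthine was added and incubation continued 18 h. Cells were harvested and counted by scintillation. IC50 came from nonlinear regression of concentration-response data.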

Assay [2] deals with Plasmodium falciparum. Description: In vitro antimalarial activity against Plasmodium falciparum D6 (Sierra Leone). The format is functional, organism-based. In outline:
as §1

In assay [3] the test system is Plasmodium berghei. Description: Increased mean survival time (>12-14 days) in P berghei infected mice (Mus musculus) after 3 days at 80 mg/kg; active in 5 of 5. The format is functional.
Assay [4] concerns Plasmodium berghei. Description: Cures in Plasmodium berghei infected mice (Mus musculus) after 3 days at 20 mg/kg; cured 0 of 5. It is filed as functional.
Assay [5] concerns Plasmodium berghei. The experiment in a line: Cures in Plasmodium berghei infected mice (Mus musculus) after 3 days at 320 mg/kg; cured 3 of 5. The format is functional.
The subject of assay [6] is Plasmodium berghei. Description: Cures in Plasmodium berghei infected mice (Mus musculus) after 3 days at 80 mg/kg; cured 0 of 5. It is filed as functional.
For assay [7], the system named is Plasmodium berghei. Description: Cures in Plasmodium berghei infected mice (Mus musculus) after 3 days at 20 mg/kg; cured 1 of 5. The format is functional.
Assay [8] relates to Plasmodium berghei. Description: Cures in Plasmodium berghei infected mice (Mus musculus) after 3 days at 320 mg/kg; cured 5 of 5. The format is functional.
The test system of assay [9] is Plasmodium berghei. The experiment in a line: Cures in Plasmodium berghei infected mice (Mus musculus) after 3 days at 80 mg/kg; […]. The format is functional.
In assay [10] the test system is Plasmodium berghei. The experiment in a line: Increased mean survival time (>12-14 days) in Plasmodium berghei infected mice (Mus musculus) after 3 days at 20 mg/kg; active in 4 of /5. The format is functional.
In assay [11] the test system is Plasmodium berghei. The experiment in a line: Increased mean survival time (>12-14 days) in Plasmodium berghei infected mice (Mus musculus) after 3 days at 80 mg/kg; active in 1 of 5. It is filed as functional.
In assay [12] the test system is Plasmodium berghei. The experiment in a line: Cures in Plasmodium berghei infected mice (Mus musculus) after 3 days at 640 mg/kg; cured 4 of 5. It is filed as functional.
Assay [13] concerns Plasmodium berghei. Description: Increase in mean survival time (>12-14 days) in Plasmodium berghei infected mice (Mus musculus) after 3 days at 80 mg/kg; active in 1 of 5. It is filed as functional.
Assay [14] has as its system Plasmodium berghei. Description: Cures in Plasmodium berghei infected mice (Mus musculus) after 3 days at 160 mg/kg; cured 1 of 5. The format is functional.
Assay [15] has as its system Plasmodium berghei. Description: Cures in Plasmodium berghei infected mice (Mus musculus) after 3 days at 80 mg/kg; cured 2 of 5. It is filed as functional.
In assay [16] the test system is Plasmodium berghei. Description: Increased mean survival time (>12-14 days) in P berghei infected mice (Mus musculus) after 3 days at 80 mg/kg; active in 3 of 5. The format is functional.
Assay [17] concerns Plasmodium berghei. The experiment in a line: Cures in Plasmodium berghei infected mice (Mus musculus) after 3 days at 80 mg/kg; cured 1 of 5. It is filed as functional.
The test system of assay [18] is Plasmodium berghei. The experiment in a line: Increased mean survival time (>12-14 days) in Plasmodium berghei infected mice (Mus musculus) after 3days at 20 mg/kg; active in 2 of 5. It is filed as functional.
The test system of assay [19] is Plasmodium berghei. Description: Cures in Plasmodium berghei infected mice (Mus musculus) after 3 days at 160 mg/kg; cured 5 of 5. It is filed as functional.
Assay [20] relates to Plasmodium berghei. The experiment in a line: Cures in Plasmodium berghei infected mice (Mus musculus) after 3 days at 640 mg/kg; cured 5 of 5. It is filed as functional.

Molecules are shown by their SMILES. In brackets after ≈: the same amount, converted by molar mass.

On to `C[C@H]1[C@@H](OC[C@H](C)C(=O)O)O[C@@H]2O[C@@]3(C)CC[C@H]4[C@H](C)CC[C@@H]1[C@@]24OO3`, for which the results for the IC50 in the assay with Plasmodium falciparum [1] and in the assay on Plasmodium falciparum [2] were 8.33 ng/mL (≈ 22.5 nM) and 28.7 ng/mL (≈ 77.5 nM), respectively.

Consider `C[C@H]1[C@@H](O[C@@H](C)CC(=O)O)O[C@@H]2O[C@@]3(C)CC[C@H]4[C@H](C)CC[C@@H]1[C@@]24OO3`, for which the values for the IC50 in the assay on Plasmodium falciparum [1] and in the assay on Plasmodium falciparum [2] were 7.43 ng/mL (≈ 20.1 nM) and 15 ng/mL (≈ 40.6 nM), respectively.

Take `COC(=O)C[C@@H](C)O[C@H]1O[C@@H]2O[C@@]3(C)CC[C@H]4[C@H](C)CC[C@@H]([C@H]1C)[C@@]24OO3`: the IC50 (commonly the concentration at which inhibition is half-maximal) with Plasmodium falciparum [1] stood at 0.071 ng/mL (≈ 0.185 nM); in the assay on Plasmodium falciparum [2], 0.44 ng/mL (≈ 1.14 nM).

Consider `C[C@H]1[C@@H](OCC23CC4CC(CC(C4)C2)C3)O[C@@H]2O[C@@]3(C)CC[C@H]4[C@H](C)CC[C@@H]1[C@@]24OO3`, for which the “No. of mice survived” value with Plasmodium berghei [3] is 5. In addition, the “No. of mice cured” value worked out at 0 in the assay with Plasmodium berghei [4], 3 with Plasmodium berghei [5] and 0 in the assay with Plasmodium berghei [6]. The IC50 was 2.11 ng/mL (≈ 4.88 nM) with Plasmodium falciparum [1] and 2.7 ng/mL (≈ 6.24 nM) in the assay with Plasmodium falciparum [2].

On to `C[C@H]1[C@@H](OC[C@@H](C)C(=O)O)O[C@@H]2O[C@@]3(C)CC[C@H]4[C@H](C)CC[C@@H]1[C@@]24OO3`, for which the figures for the half-maximal inhibitory concentration (IC50) in the assay with Plasmodium falciparum [1] and with Plasmodium falciparum [2] were 5.32 ng/mL (≈ 14.4 nM) and 22.2 ng/mL (≈ 60 nM), respectively.

`C[C@H]1[C@@H](O[C@H](C)CC(=O)O)O[C@@H]2O[C@@]3(C)CC[C@H]4[C@H](C)CC[C@@H]1[C@@]24OO3`: the IC50 in the assay with Plasmodium falciparum [1] is 4.42 ng/mL (≈ 11.9 nM); in the assay on Plasmodium falciparum [2], 36.5 ng/mL (≈ 98.4 nM).

For the compound `COC(=O)C[C@H](C)O[C@H]1O[C@@H]2O[C@@]3(C)CC[C@H]4[C@H](C)CC[C@@H]([C@H]1C)[C@@]24OO3`, the “No. of mice cured” value with Plasmodium berghei [7] is on record as 1; with Plasmodium berghei [8] it was 5; in the assay with Plasmodium berghei [9], 5. In addition, the “No. of mice survived” value with Plasmodium berghei [10] stood at 4. Also, the IC50 with Plasmodium falciparum [1] amounted to 0.48 ng/mL (≈ 1.25 nM); in the assay on Plasmodium falciparum [2], 1.91 ng/mL (≈ 4.97 nM).

In the case of `C=C[C@H]1CN2CC[C@H]1C[C@H]2[C@H](O)c1ccnc2ccc(OC)cc12` [QUININE], the IC50 in the assay on Plasmodium falciparum [1] came out at 59 ng/mL (≈ 182 nM); with Plasmodium falciparum [2], 3.61 ng/mL (≈ 11.1 nM).

For the compound `COC(=O)[C@@H](C)CO[C@H]1O[C@@H]2O[C@@]3(C)CC[C@H]4[C@H](C)CC[C@@H]([C@H]1C)[C@@]24OO3`, the IC50 was 0.015 ng/mL (≈ 0.039 nM) in the assay on Plasmodium falciparum [1] and 0.36 ng/mL (≈ 0.936 nM) in the assay on Plasmodium falciparum [2].

In the case of `CC1=CO[C@@H]2O[C@]3(C)CC[C@H]4[C@H](C)CC[C@@H]1[C@@]24OO3` [ANHYDRODIHYDROARTEMISININ], the No. of mice survived was determined as 1 with Plasmodium berghei [11], 2 in the assay with Plasmodium berghei [9] and 1 in the assay with Plasmodium berghei [13]. For the same compound, the “No. of mice cured” value in the assay with Plasmodium berghei [12] worked out at 4; with Plasmodium berghei [14], 1; in the assay on Plasmodium berghei [15] it was 2. Besides, the 50% inhibitory concentration (IC50) came out at 0.43 ng/mL (≈ 1.61 nM) with Plasmodium falciparum [1] and 0.83 ng/mL (≈ 3.12 nM) in the assay on Plasmodium falciparum [2].

In the case of `COC(=O)[C@H](C)CO[C@H]1O[C@@H]2O[C@@]3(C)CC[C@H]4[C@H](C)CC[C@@H]([C@H]1C)[C@@]24OO3`, the entries for the “No. of mice survived” value with Plasmodium berghei [16] and with Plasmodium berghei [18] were 3 and 2, respectively. The “No. of mice cured” value was determined as 0 with Plasmodium berghei [4], 5 in the assay with Plasmodium berghei [8] and 1 in the assay with Plasmodium berghei [17]. Also, the figures for the IC50 in the assay on Plasmodium falciparum [1] and with Plasmodium falciparum [2] were 0.057 ng/mL (≈ 0.148 nM) and 2.15 ng/mL (≈ 5.59 nM), respectively.

Take `C[C@@H]1CC[C@H]2[C@@H](C)C(=O)O[C@@H]3O[C@@]4(C)CC[C@@H]1[C@]32OO4` [ARTEMISININ]: the “No. of mice survived” value is 3 with Plasmodium berghei [16] and 2 in the assay on Plasmodium berghei [18]. Moreover, the “No. of mice cured” value in the assay with Plasmodium berghei [19] was determined as 5; with Plasmodium berghei [4], 0; in the assay with Plasmodium berghei [20] it was 5; with Plasmodium berghei [15] it was 2. In addition, the half-inhibitory concentration (IC50) amounted to 2.6 ng/mL (≈ 9.21 nM) in the assay with Plasmodium falciparum [1] and 2.35 ng/mL (≈ 8.32 nM) in the assay with Plasmodium falciparum [2].
